# Assay outcomes deposited in PubChem BioAssay by Sanford-Burnham Center for Chemical Genomics.
# The list is not random: actives were taken first. Their share in the collection is about 1.5%.
# APJ ag: agonists of human apelin receptor APJ, primary screen, CHO-K1 cells, PathHunter beta-arrestin, luminescence; 0% DMSO wells, 100% apelin; AID 2520, 2010; 330,000 tested, 0.11% active; activation, % at 20 µM; P35414;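 active = activation more than six SD over the plate average, tested at 20 µM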;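 note: 0% = DMSO alone and 100% = apelin-13 at 10 nM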
#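 Material: CHO-K1 APJ beta-arrestin complementation cell line; Input: cell density 1000 per well; Incubation: compound stimulation 90 min at 25 °C, detection 60 min; Signal: luminescence from split beta-galactosidase complementation, Galacton Star/Emerald II substrate; Controls: DMSO-only wells as negative, 10 nM Apelin-13 as positive control.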
# EBI2 antag: EBI2 receptor antagonists, beta-arrestin recruitment, primary screen, cell-based, luminescence, 7a,25-OHC stimulation, uHTS; 360,000 tested, 0.81% active; 7a,25-OHC stimulated; inhibition, % at 5 µM; in the data active = inhibition above about 38%;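 note: enzyme fragment complementation signal reports receptor beta-arrestin coupling in cells; 0% = agonist plus DMSO wells and 100% = wells without agonist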
# APJ antagonist: antagonists of human apelin receptor APJ, primary screen, CHO-K1 cells, beta-arrestin complementation, luminescence; inhibition, % at 20 µM; P35414; 330,000 tested, 0.32% active;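 active = inhibition above about 40% at 20 µM, limit read from the data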;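 note: cells challenged with 10 nM apelin-13 agonist together with compound; plate controls were apelin-13 plus DMSO wells for no effect and DMSO wells lacking apelin-13 for full effect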
# CXCR6 inh: CXCR6 receptor inhibitors, primary screen, cell-based, beta-arrestin, luminescence, CHO-K1 PathHunter, 1536-well; 360,000 tested, 0.36% active; C-X-C chemokine receptor type 6 (Homo sapiens), O00574; inhibition, % at 20 µM; in the data active = inhibition above about 34%, passing the limit was not always enough;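 note: antagonist mode with CXCL16 agonist at 10 nM final; 0% = 10 nM CXCL16 with DMSO and 100% = unstimulated wells without agonist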
# CCR6 antag: CCR6 receptor antagonists, primary screen, cell-based, CHO-K1, luminescence, beta-arrestin, uHTS; C-C chemokine receptor type 6 (Homo sapiens), P51684; CHO-K1 CCR6 PathHunter beta-arrestin, CCL20-stimulated; inhibition, % at 20 µM; 340,000 tested, 0.49% active; AID 493098, 2011;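 active = compounds whose inhibition of the agonist-driven luminescence signal at 20 µM reaches about 50%, limit read from the data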;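 note: cells stimulated with CCL20 at 14 nM final; plate controls were DMSO with CCL20 for no effect and DMSO without agonist for full effect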
# Target sequence (P51684 whole entry, looked up): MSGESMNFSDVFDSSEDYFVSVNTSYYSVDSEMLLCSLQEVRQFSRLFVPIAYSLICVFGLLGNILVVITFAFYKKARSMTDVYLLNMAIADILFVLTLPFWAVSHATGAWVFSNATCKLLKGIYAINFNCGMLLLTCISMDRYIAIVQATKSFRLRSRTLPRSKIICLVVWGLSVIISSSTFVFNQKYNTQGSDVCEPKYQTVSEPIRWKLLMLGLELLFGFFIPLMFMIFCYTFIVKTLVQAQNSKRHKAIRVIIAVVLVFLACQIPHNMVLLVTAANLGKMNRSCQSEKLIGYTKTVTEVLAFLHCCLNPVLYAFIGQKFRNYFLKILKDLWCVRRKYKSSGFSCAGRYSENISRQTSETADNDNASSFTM
# EBI2 antag conf: EBI2 antagonist hit retest, beta-arrestin, confirmation, cell-based, single concentration, luminescence, 7a,25-OHC stimulation. 2,400 tested, 29% active. shares compounds with EBI2 antag. inhibition, % at 5 µM. AID 651997, 2013. 7a,25-OHC antagonism;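 active = inhibition of at least 50%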
# EBI2 ag: EBI2 agonist activity of antagonist hits, confirmation, counter-screen for EBI2 antagonist project, cell-based, single concentration, agonist mode, luminescence; shares compounds with EBI2 antag; EBI2-expressing cells, 60 min; 0% vehicle, 100% 7α,25-dihydroxycholesterol control; activation, % at 5 µM; 2,400 tested, under 10 active;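 active = activation of at least 50%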
# bGal counter: E. coli beta-galactosidase enzyme inhibition, confirmation, counter-screen for EBI2 antagonist project, biochemical, luminescence, single concentration; shares compounds with EBI2 antag; purified beta-galactosidase, luminescent Galacton Star, 15 min; inhibition, % at 5 µM; 2,400 tested, 1% active; AID 652176, 2013;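 active = replicate-average signal at least 3 plate SD below neutral wells, shown as high inhibition, flagging enzyme-inhibiting false positives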;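 note: 0% = DMSO wells with enzyme and 100% = wells lacking enzyme; higher means stronger loss of beta-gal luminescence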
# An asterisk follows results filed as active; . = no result given.
SMILES,APJ ag,EBI2 antag,APJ antagonist,CXCR6 inh,CCR6 antag,EBI2 antag conf,EBI2 ag,bGal counter
CSc1ccc(CNC(=O)C2CCC(=O)N(CCc3ccc(Cl)cc3)C2)cc1 (stereo unspecified),.,50*,.,1,.,21,-1,-18
CN(C)c1ccc(C(c2ccc(N(C)C)cc2)C(O)c2ccccc2)cc1 (stereo unspecified),.,-4,.,-2,8,.,.,.
CCCCC(=O)N(C)c1c(CC)nc2c(OCc3ccc(C(F)(F)F)cc3)cccn12,.,10,.,5,.,.,.,.
CCc1ccc(-c2nc(SCC(=O)c3c(N)n(C4CC4)c(=O)[nH]c3=O)n[nH]2)cc1,-5,-3,24,2,4,.,.,.
CCc1ccccc1NC(=O)CN(C1CCCCC1)S(C)(=O)=O,-3,-3,0,-6,-1,.,.,.
COc1ccc(-c2noc(N3CCC(C(=O)NCc4ccc(Cl)cc4)CC3)n2)cc1,-1,47*,-3,-6,-10,14,-2,-15
CCOc1ccc(N(CC(=O)NCCSc2ccccn2)S(=O)(=O)c2ccc(Cl)cc2)cc1,0,24,4,16,11,.,.,.
CCOC(=O)c1c(-c2cccs2)csc1NC(=O)c1ccco1,1,0,20,-5,-17,.,.,.
COc1ccc([C@H]2CC(=O)C=C(c3ccccc3)C2)cc1,-4,41*,2,3,13,32,-2,-1
O=C(NCc1ccc2c(c1)OCO2)C1CCN(C(=O)Nc2ccc(Cl)cc2)CC1,-5,46*,7,-3,9,6,-1,-12
O=C(CSc1ccc2nnc(-c3ccccn3)n2n1)Nc1ccccc1,7,55*,-6,-12,0,28,0,1
CCOC(=O)C1CCN(CC(=O)Nc2cc(C)nn2-c2nc3ccccc3s2)CC1,-3,55*,8,12,4,22,1,-9
CC1(C(=O)Nc2ccc3[nH]ncc3c2)CCN1C(=O)CC(c1ccccc1)c1ccccc1 (stereo unspecified),.,48*,.,8,.,13,0,-11
COC(=O)c1ccc(-c2nn(C)c(=O)c3ccccc23)cc1,-3,-2,-53,1,8,.,.,.
CC(C)=CCC/C(C)=C/Cc1c(O)ccc(C(=O)/C=C/c2ccc(O)cc2)c1O,-8,43*,-48,11,28,49,1,3
CCOc1ccccc1N1CCN(C(=O)c2cc3cc(OC)ccc3[nH]2)CC1,2,52*,-5,-2,3,30,-1,-14
FC(F)(F)c1cnc(N2CCC(=NOCc3ccc(Cl)cc3)CC2)c(Cl)c1,0,54*,12,6,30,7,0,8
COc1ccc(OCC(=O)N2CCN(S(=O)(=O)c3ccc(Cl)s3)CC2)cc1,-3,87*,6,-17,6,79*,1,2
Cc1ccc2[nH]c(C(=O)N3CCN(c4cccc(Cl)c4)CC3)cc2c1,-2,54*,-28,-6,-15,47,0,6
O=C(/C=C/c1ccc(Cl)cc1)N1CCN(c2ccc([N+](=O)[O-])c(N3CCOCC3)c2)CC1,.,96*,.,-5,19,88*,1,0
COC(=O)C1CCN(C(=O)COC(=O)C2CCN(S(=O)(=O)c3ccc(C)c(C)c3)CC2)CC1,11,1,11,4,7,.,.,.
Cc1ccc(CN2CC(C(=O)Nc3ccc(S(=O)(=O)N4CCCCC4)cc3)CC2=O)cc1 (stereo unspecified),-1,50*,-7,-10,18,28,-1,-12
O=C(NCc1ccccc1)c1ccc(C2SCC(=O)N2Cc2ccccc2)cc1 (stereo unspecified),-2,41*,8,9,11,36,-1,-9
CCOc1ccccc1-n1c(=S)sc2c(=O)n(-c3ccccc3)c(=S)[nH]c21,1,-9,8,8,9,.,.,.
COc1ccc(-c2sc(Nc3ccccc3)n[n+]2-c2ccccc2)cc1Br,-3,18,-42,6,16,.,.,.
SMILES,APJ ag,EBI2 antag,APJ antagonist,CXCR6 inh,CCR6 antag,EBI2 antag conf,EBI2 ag,bGal counter
O=C1C2CCCN2C(=S)N1c1cc(Cl)ccc1Cl (stereo unspecified),11,-4,-9,-7,0,.,.,.
CC(C)C[C@H]1COc2cc(N(C)CCO)ccc2S(=O)(=O)N1,.,2,.,3,.,.,.,.
O=C(O)CCCCCN1C(=O)/C(=C/c2cn(-c3ccccc3)nc2-c2cccs2)SC1=S,.,23,.,16,13,.,.,.
O=C1C=C(c2cccc(Br)c2)C[C@@H](c2ccc(Cl)cc2)C1,-4,46*,7,-10,19,13,0,-13
O=C(NCc1cccs1)C(=O)NCC(c1ccco1)N1CCN(c2ccccc2F)CC1 (stereo unspecified),-3,52*,8,-8,14,22,2,4
O=C(Cc1cccc(NC(=O)C2CCN(C(=O)C3CC3)CC2)c1)Nc1cccc(C(=O)N2CCCCC2)c1,.,-3,.,-2,1,.,.,.
O=C(Oc1ccc(-c2nnco2)cc1)C1CCN(C(=O)c2ccc(F)cc2)CC1,-3,1,-6,8,8,.,.,.
COc1cccc(CCC2C(=O)CCCC2=O)c1,.,-4,.,7,1,.,.,.
